Experimental data from different studies.
Lines come from different studies, so protocols differ.
Target: Mitogen-activated protein kinase 8 (MAPK8, Homo sapiens, UniProt P45983)

Compound | assay | setting | measurement | value
Cn1cncc1[C@](O)(COc1ccc(C#N)cc1-c1ccc(OC(F)(F)F)cc1)c1ccc(C#N)cc1 | cell-free assay, competition with immobilised ligand | 1 µM | remaining binding | 100%
O=c1[nH]c2ccccc2n1C1CCN(Cc2ccc(-c3[nH]c4cc5ncnc5cc4nc3-c3ccccc3)cc2)CC1 | cell-free assay | 0.5 µM | remaining signal | 89.6%
C#Cc1n[nH]c2c(-c3cn(C(C)c4ccccn4)c(=O)[nH]c3=O)cc(F)cc12 (centres unmarked) | enzyme activity, inhibitor | 1 µM | inhibition | -4.2%
CC(C)(C)c1cc(C=C(C#N)C#N)cc(Br)c1O | enzyme activity, inhibitor | 0.5 µM | remaining activity | 90.4%
Cn1cc(-c2cc(F)cc(N3CCn4c(cc5c4CCCC5)C3=O)c2CO)cc(Nc2ccc(N3CCN(C4COC4)CC3)cn2)c1=O | enzyme activity, inhibitor | 0.1 µM | inhibition | -1%
Nc1ncc(-c2nc(N3CCOCC3)nc(N3CCOCC3)n2)c(C(F)F)n1 | binding, competition with immobilised ligand | 10 µM | remaining binding | 86%
N#CC1(c2ccccn2)CCN(Cc2cc(C(=O)O)c(=O)n3ccccc23)CC1 | cell-free assay, competition with immobilised ligand | 1 µM | remaining binding | 85%
C#Cc1n[nH]c2c(-c3cn([C@@H](C)c4ccccc4)c(=O)[nH]c3=O)cc(F)cc12 | enzyme activity, inhibitor | 0.1 µM | inhibition | 1.5%
Cc1nn(C)cc1-c1nc2c(N3CCN(Cc4ccc(Cl)cc4)CC3)c(Cl)cnc2[nH]1 | binding, competition with immobilised ligand | 1 µM | remaining binding | 93%
Cn1cc(-c2cccc(N3CCc4c(sc5c4CC(C)(C)C5)C3=O)c2CO)cc(Nc2ccncn2)c1=O | enzyme activity, inhibitor | 1 µM | inhibition | 1%
COc1ncccc1-c1cnn2ccc(N3CCN(C(=O)OC(C)C)CC3)nc12 | binding, competition with immobilised ligand | 1 µM | remaining binding | 100%
